Shown are actives, neighbours in structure and some others; about 1.3% of the full set was active somewhere.
Hsp70 activator: Hsp70 transcriptional activators, primary screen, cell-based, HeLa, Hsp70 promoter luciferase, luminescence, 10 µM; HeLa Hsp70 promoter luciferase reporter; scaled: vehicle 0, proteasome-inhibitor control 100%; activation, % at 10 µM; 0.04% of 200,000 active; AID 1203, 2008;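 active = activation above the mean across all tested compounds plus 3 SD, cutoff set per campaign, cut at about 5.5% in these data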
S1P4 agonist: S1P4 receptor agonists, primary screen, cell-based; Sphingosine 1-phosphate receptor 4 (Homo sapiens), O95977; S1P4-expressing cell line, agonist reporter assay; AID 1509, 2009; activation, % at 4.98 µM; 0.35% of 220,000 active; in the data active = activation above about 11%
Target sequence (O95977 whole entry, looked up): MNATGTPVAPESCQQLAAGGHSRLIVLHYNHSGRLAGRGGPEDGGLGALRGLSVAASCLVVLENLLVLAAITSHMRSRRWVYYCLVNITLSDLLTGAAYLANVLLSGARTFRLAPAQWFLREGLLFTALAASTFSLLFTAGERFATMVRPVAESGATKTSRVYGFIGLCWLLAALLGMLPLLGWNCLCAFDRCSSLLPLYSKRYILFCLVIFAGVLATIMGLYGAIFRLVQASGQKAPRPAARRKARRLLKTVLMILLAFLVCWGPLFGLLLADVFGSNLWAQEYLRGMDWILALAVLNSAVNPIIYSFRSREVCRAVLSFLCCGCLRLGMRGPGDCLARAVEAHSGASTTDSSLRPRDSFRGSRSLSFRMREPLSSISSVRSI
Dynein transport: inhibitors of GR-EGFP nuclear translocation, primary screen, dynein cargo transport inhibitor project, imaging, high-content, 3617.4 mouse cells; 0.47% of 220,000 active; z-score, hits read low; test concentration mostly 20 µM; stimulated with dexamethasone, 1 µM; hits give low values;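 active = plate z-score of nuclear minus cytoplasmic receptor signal below a set negative limit, without overly bright fluorescence or cell loss, cut at about -3.5 in these data, passing the limit was not always enough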;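 also: z-score of nuclear minus cytoplasmic ring GR-EGFP intensity difference per well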
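Also added – dexamethasone, 1.0 µM final · Buffer or medium – tet-free, stripped-serum medium · Schedule – induction 48 h, compound 1 h, agonist 30 min · Detection – formaldehyde fixation, Hoechst nuclear stain, 10x automated fluorescence imaging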
S1P4 antagonist: S1P4 receptor antagonists, primary screen, cell-based | AID 1510, 2009 | S1P4-expressing cells, antagonist mode, reporter read-out | Sphingosine 1-phosphate receptor 4 (Homo sapiens), O95977 | 0.26% of 220,000 active | inhibition, % at 4.98 µM; in the data active = inhibition above about 29%
S1P3 antag: S1P3 receptor antagonists, primary screen, cell-based. Sphingosine 1-phosphate receptor 3 (Homo sapiens), Q99500. inhibition, % at 4.98 µM. CHO S1P3 NFAT-BLA reporter, FRET fluorescence, antagonist mode. 0.27% of 170,000 active;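 active = inhibition above the plate cutoff, the mean inhibition of test wells on that plate plus 3 SD, cut at about 28% in these data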;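 also: cells challenged with S1P at its EC80 of 0.8 µM; blue over green emission ratio from cleaved BLA substrate after 4 h stimulation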
MDM2 E3 inh: MDM2-luciferase reporter signal enhancers, primary screen, MDM2 E3 ligase inhibitor project, cell-based, luminescence, 1536-well; signal enhancement, % at 5 µM; cell-based MDM2 ubiquitination luciferase reporter, 2 h; 0 = plate control, 100 = twice control, blank-subtracted; AID 1230, 2008; 0.11% of 210,000 active;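 active = signal enhancement of 30% or more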;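 also: luminescence tracks abundance of the self-degrading MDM2-luciferase fusion protein; higher signal means inhibition of MDM2 E3 ligase activity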
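system = mammalian cells stably expressing self-ubiquitinating, self-degrading MDM2 E3–luciferase fusion | quantity = 2000 cells per well seeded | incubation = 4 h cell settling then 2 h compound exposure, 37 °C | signal = SteadyLite luminescence, 15 min reagent step | benchmarks = plate control and blank wells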
Dynein confirm: dynein cargo transport inhibitors, GR-EGFP translocation, confirmation, imaging, high-content imaging, GR-EGFP cells; AID 463116, 2010; shares compounds with Dynein transport; 69% of 1,000 active; calls only at 20 µM; 3617.4 GR-EGFP nuclear translocation imaging, dexamethasone-induced;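 active = inhibition of receptor movement into the nucleus at or above a set limit in both runs, with normal cell brightness and cell count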;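 also: dexamethasone at 1 µM final in well for 30 min; nuclear minus cytoplasmic GR-EGFP mean intensity difference in channel 2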
S1P4 agonist cf: S1P4 receptor agonists, retest, confirmation, cell-based, high throughput. shares compounds with S1P4 agonist. S1P4 agonist cell-based reporter assay. activation, % at 4.98 µM. 7% of 740 active. AID 1523, 2009; in the data active = activation above about 12%
S1P1 ag: S1P1 receptor agonists, human, counter-screen for S1P4 agonist project, cell-based | shares compounds with S1P4 agonist | S1P1 agonist cell-based assay, activation | activation, % at 4.98 µM | 4% of 740 active | AID 1563, 2009; in the data active = activation above about 21%
S1P4 antag conf: S1P4 receptor antagonists, human, confirmation, cell-based. shares compounds with S1P4 antagonist. S1P4-expressing cell line, antagonist mode, reporter read-out. inhibition, % at 4.98 µM. 71% of 520 active. AID 1524, 2009; in the data active = inhibition above about 30%
S1P1 antag: S1P1 receptor antagonists, human, counter-screen for S1P4 antagonist project, cell-based; shares compounds with S1P4 antagonist; cell-based S1P1 antagonist counterscreen, inhibition; inhibition, % at 4.98 µM; 37% of 520 active; AID 1564, 2009; in the data active = inhibition above about 40%;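 also: receptor stimulated with S1P near its EC80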
Of the large screens only hits and unclear results are named; the others gave an inactive call (follow-up assays come after a bar, where shown).

CCN(CC)C(=S)NC(=O)Cc1ccccc1	none
CCOC(=O)CC1C(=O)NCCN1c1nc2ccc(C)cn2c(=O)c1/C=C1\SC(=S)N(CC(C)C)C1=O (stereo not given)	none (no result: Hsp70 activator) | Dynein confirm inactive
COc1ccc(N2CC(C(=O)NCc3ccccc3)CC2=O)cc1 (stereo not given)	S1P4 agonist 32 | S1P4 agonist cf inactive | S1P1 ag inactive
CCOc1ccc(OCC)c(NC(=O)C2CCN(S(=O)(=O)c3cnc[nH]3)CC2)c1	none
Cc1cc(OCCN2CCCCCC2)ccc1[N+](=O)[O-]	S1P4 agonist 24 | S1P4 agonist cf inactive | S1P1 ag inactive
CCOC(=O)C1=C(O)c2ccccc2C(=O)/C1=C\c1ccc(CC)cc1	none (no result: S1P3 antag) | Dynein confirm inactive
CSc1ccc(NC(=O)Nc2cccn(Cc3ccccc3)c2=O)cc1	S1P4 agonist 33 | S1P4 agonist cf inactive | S1P1 ag inactive
CCOC(=O)c1sc(S(C)(=O)=O)c2c1CC(C)(C)C/C2=N/O	none (no result: Hsp70 activator)
Cc1cc(=O)oc2cc3c(cc12)OCCO3	none
COc1cccc(-n2nc(C#N)c(Cl)cc2=O)c1	Dynein transport -6.2, S1P4 antagonist 94 | Dynein confirm active | S1P4 antag conf 104 | S1P1 antag inactive
C/C(=N\O)c1ncc(C(F)(F)F)cc1Cl	none
CN(C)CCCn1c(SCC(=O)N2c3ccccc3Sc3ccccc32)nc2ccccc2c1=O	Dynein transport -4.2 | Dynein confirm inactive
Cc1cc(=O)oc2cc3c(cc12)OCCN3	S1P4 agonist 12 | S1P4 agonist cf inactive | S1P1 ag inactive
O=C(COC(=O)c1cn(-c2ccccc2)nc1-c1cccs1)NC1CC1	S1P4 agonist 34 | S1P4 agonist cf inactive | S1P1 ag inactive
CN(Cc1ccccc1)C(=O)C1CCCN1S(=O)(=O)c1ccc2c(c1)n(C)c(=O)c(=O)n2C (stereo not given)	none (no result: Hsp70 activator)
NC(=O)c1cc2ccc(O)cc2oc1=NCc1ccccc1	S1P4 agonist 79 | S1P4 agonist cf inactive | S1P1 ag inactive
COc1ccc(/C=C/C(=O)c2c(O)c(OC)c3occc3c2OC)cc1	Dynein transport -4.7, S1P4 antagonist 34 | Dynein confirm active | S1P4 antag conf 52 | S1P1 antag inactive
CS(=O)(=O)c1nc(-c2ccc(F)cc2)cc(C(F)(F)F)n1	S1P4 antagonist 70 | Dynein confirm inactive | S1P4 antag conf 117 | S1P1 antag inactive
O=c1cc(-c2c(F)c(F)c(F)c(F)c2F)oc2ccccc12	none (no result: S1P3 antag)
O=C(CCl)Nc1cc(SCC(O)CO)cc([N+](=O)[O-])c1 (stereo not given)	Dynein transport -5.9, S1P4 antagonist 39 | Dynein confirm active | S1P4 antag conf 112 | S1P1 antag 102
COc1ccc([N+](=O)[O-])cc1CSc1nnc(NC(C)=O)s1	none
O=S(=O)([N-]c1nc2ccccc2nc1-[n+]1ccccc1)c1ccc(F)cc1	none
COc1ccc(-c2ccc([C@H]3[C@@H]4C=CCC[C@@]4(C)C(=O)N3Cc3ccccc3)c(F)c2)cc1OC	none (no result: Hsp70 activator, S1P4 agonist, S1P4 antagonist, S1P3 antag)
NC(=O)c1cc2ccc(O)cc2oc1=Nc1ccccc1	S1P4 agonist 33 | S1P4 agonist cf inactive | S1P1 ag inactive
CC(=O)Cn1ncc(Br)c(Br)c1=O	Dynein transport -4.6, S1P4 antagonist 33 | Dynein confirm active | S1P4 antag conf 111 | S1P1 antag 51
O=C(O)c1ccc(N=c2oc3cc(O)ccc3cc2C(=O)NCc2ccccc2)cc1	S1P4 agonist 38 | S1P4 agonist cf inactive | S1P1 ag inactive
NC(=O)c1cc2ccccc2oc1=NCc1ccccc1	none (no result: S1P3 antag)
Cc1ccc(C(=O)NC(C#N)=C(Cl)Cl)cc1	Dynein transport -4.3, S1P4 antagonist 60 | Dynein confirm active | S1P4 antag conf 110 | S1P1 antag inactive
Cc1ccc(C(=O)NC(=C(Cl)Cl)S(=O)(=O)c2ccccc2)cc1	none
CCCOc1ccc(/C=C2\SC(=S)N(CC3CCCO3)C2=O)cc1 (stereo not given)	none
Cc1ccc(S(=O)(=O)N(C)C)cc1NC(=S)N1CCN(Cc2ccc3c(c2)OCO3)CC1	none
COC(=O)CCCNc1ncccc1[N+](=O)[O-]	S1P4 agonist 48 | S1P4 agonist cf inactive | S1P1 ag inactive
C=CCN(c1ccc(C(=O)Nc2cccc([N+](=O)[O-])c2)cc1)S(C)(=O)=O	none
CN(C(=S)NC(=O)Cc1ccccc1)c1ccccc1	S1P4 agonist 13 | S1P4 agonist cf inactive | S1P1 ag inactive
N#Cc1c(N)nc2c(c1-c1ccncc1)CCCCC2	S1P4 agonist 135 | S1P4 agonist cf inactive | S1P1 ag inactive
CCOC(=O)/C(=C\c1ccccc1)C(=O)c1cc(C(C)=O)c(Nc2ccccc2)s1	none (no result: S1P3 antag)
O=c1cc(N2CCCCC2)nc2n1CCCS2	S1P4 agonist 25 (no result: S1P3 antag) | S1P4 agonist cf inactive | S1P1 ag inactive
CC(C)(C)c1cc(NC(=O)CCl)n(-c2ccccc2)n1	none (no result: Hsp70 activator, MDM2 E3 inh)
CS(=O)(=O)N(CC(=O)Nc1ccc(S(=O)(=O)N2CCCC2)cc1)c1cccc(F)c1	none (no result: Hsp70 activator)
Cc1ccc(C(=O)NCC#N)cc1	none
COC(=O)c1cc(=O)n(Cc2ccco2)c(=Nc2ccc(F)c(Cl)c2)s1	Dynein transport -3.9, S1P4 antagonist 34 | Dynein confirm active | S1P4 antag conf 102 | S1P1 antag 60
O=C(OCn1ncc(Br)c(Br)c1=O)c1c(F)cccc1F	Dynein transport -4.8, S1P4 antagonist 59 (no result: S1P3 antag, MDM2 E3 inh) | Dynein confirm active | S1P4 antag conf 116 | S1P1 antag inactive
COc1ccc(N2CC(C(=O)OCC(=O)NCc3ccccc3)CC2=O)cc1 (stereo not given)	none (no result: S1P3 antag)

Screening data deposited in PubChem BioAssay by several laboratories.
